# Laboratory results published in the EternaBench riboswitch data.
# Test system: MS2 coat protein
# Test: apparent Kd, MS2 coat protein; higher = weaker binding; RNA-MaP array; FMN 200 µM where present
# Method in brief: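 SNAP-549-labelled MS2 coat protein, doubled from 0.7 or 1.5 nM to 3 µM, was titrated over designs transcribed by stalled E. coli RNA polymerase on Illumina sequencing-chip clusters. Titrations were run without and then with constant ligand in 100 mM Tris-HCl pH 7.5, 80 mM KCl, 4 mM MgCl2, BSA, DTT, yeast tRNA and Tween-20. The apparent Kd is the median of filtered per-cluster fits to green signal normalised to red-channel RNA signal and control-cluster median Fmax.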
# [1] = designed as: OFF switch for flavin mononucleotide, no ligand
# [2] = ligand present: flavin mononucleotide, designed as: OFF switch for flavin mononucleotide
# [3] = designed as: ON switch for flavin mononucleotide, no ligand
# [4] = ligand present: flavin mononucleotide, designed as: ON switch for flavin mononucleotide
sequence,measurement,setting,value
GGUACUCAAAGAGUACCAAUACGAACAUGAGGAUCACCCAUGUAGGAUAUGCUACUCAAAGAGUAGCAGAAGGACAUGUGCCUU,apparent Kd,[1],31.4 nM
same,apparent Kd,[2],252 nM
GGUUGGCGAGGAUAUACAUGAGGAUCACCCAUGUGAGAGAAAAAAGUGAGGAAGAAAAGUAGAAGGCGCUGACG,apparent Kd,[1],28.1 nM
same,apparent Kd,[2],123 nM
AAACAUGUCCGAGGAUAUCUGGAAACAUUUUCAAGAGAAGGCGGACAUGAGGAUCACCCAUGUCUCACCUCAUCAAAUCCAAGU,apparent Kd,[1],8.24 nM
same,apparent Kd,[2],30.2 nM
GUUUCGUGAGGAUAUGUGGCUUCGAUCGUGCGAAGAAGGCUACAGAAGGCACAUGAGGAUCACCCAUGUUCCUC,apparent Kd,[1],85.7 nM
same,apparent Kd,[2],592 nM
CCUAGUUGGUAAGGAUAUCCUACACUAUUCUGACCCGUGCAAGCUACAUGAGGAUCACCCAUGUGGGAGAAGGUGCGUCAACAU,apparent Kd,[1],10.1 nM
same,apparent Kd,[2],10.2 nM
GUAAAUCAUGUAGGAUAUGCAUGGCGAAGCUACGCAGAAGGACAUGAGGAUCACCCAUGUCUCUCCGUCUGCAUACAGACGGAG,apparent Kd,[1],26.9 nM
same,apparent Kd,[2],230 nM
UUUUCCGGGCAGAAGGGUCCUCACAUGAGGAUCACCCAUGUAAACGCGGAUAGGAUAUGCCACUGGGCUCGAUAAGAGUGGUUC,apparent Kd,[3],409 nM
same,apparent Kd,[4],160 nM
CUGAGGUCAGGAUAUGCAUGGCGGGACUUGCGUCGUGGCGUGGAGAAGGGACAUGAGGAUCACCCAUGUGGAGU,apparent Kd,[1],79 nM
same,apparent Kd,[2],54.2 nM
GGGUAAUAUCGAGGAUAUGUCUAGACACAUGAGGAUCACCCAUGUAUGUGUAUAGAAGGCGAUAUUAACAGCAUGUUACAUCCC,apparent Kd,[3],48.1 nM
same,apparent Kd,[4],20.8 nM
UUUUUGUGAGGAUAUCAGUAGUAGAACAAUAGUACUACUACUGAGAAGGCACAUGAGGAUCACCCAUGUUCCUU,apparent Kd,[1],16 nM
same,apparent Kd,[2],34.6 nM
UUAAUUUGGUGAUAUUAUGACAUUAGAAGGCUGUACAUGUUGAUACAUGAGGAUCACCCAUGUAUAGAGGAUAUAGACAAUUUU,apparent Kd,[1],48 nM
same,apparent Kd,[2],105 nM
GGGUACAUCGGAGGAUAUCAUGUCAAUACAUGAGGAUCACCCAUGUCGAUGGAGACAUCGGAGAUUGAGAAGGCCGAUGUACCG,apparent Kd,[3],66.5 nM
same,apparent Kd,[4],6.99 nM
ACGCGUUGGGAGAAGGUACAUUAAAUUAGUUUAACAUGAGGAUCACCCAUGUAAGGAUAUCCCAUCGUGUAAUAUUAUACAGCA,apparent Kd,[1],10.2 nM
same,apparent Kd,[2],12.2 nM
AGUAAGAUGCAGAAGGUGUUAGCUAGAGCUACGACAUGAGGAUCACCCAUGUACUAGAAACAGUACAAGGAUAUGCAUCUUACC,apparent Kd,[3],18.9 nM
same,apparent Kd,[4],6.52 nM
GCGUGGAAUACAGGAUAUGUUGUACAAUAAUCUUUGAGGCAUUGAGAUAAAACAGAAGGGUAAACAUGAGGAUCACCCAUGUAA,apparent Kd,[1],24.7 nM
same,apparent Kd,[2],19.6 nM
GGGAAGUAAGGAUAUGCUGCUCGUCACUUGCGUGAUGAGUAGCAGAAGGUACAUGAGGAUCACCCAUGUAAAAA,apparent Kd,[1],30.2 nM
same,apparent Kd,[2],28.6 nM
AUUGGGACAUGAGGAUCACCCAUGUACGCAGUGGGUAGAUCACAGGAUAUGCGAAGUGUGUGAGAGCAGAAGGGUGAGUACUUA,apparent Kd,[3],343 nM
same,apparent Kd,[4],59.5 nM
AAAUAGAAUGAGGAUAUCGUACUGGAUAUAGUGCGAGAAGGCAUUACAUGAGGAUCACCCAUGUUUUGUUGGGA,apparent Kd,[1],25.6 nM
same,apparent Kd,[2],76.6 nM
AAUUCACAUGAGGAUCACCCAUGUCAGGAUAUGGUUUCGCGGGUUUCGGUGCGUGAGGCCAGAAGGGACAGCUA,apparent Kd,[1],53.3 nM
same,apparent Kd,[2],72.4 nM
GACAUGGUCCAGAAGGGCUAUUUAUUUAAUUAUUAUUUAGAACAGCAUAGCAGGAUAUGGCUAACAUGAGGAUCACCCAUGUUC,apparent Kd,[3],21.5 nM
same,apparent Kd,[4],12.6 nM
ACUGUGCAUUAGAAGGGUGCGCGGCAAUCGCGCACAGGAUAUGAUGACAUGAGGAUCACCCAUGUCUGUGUCACCUGGGUGUCG,apparent Kd,[1],13.3 nM
same,apparent Kd,[2],83.8 nM
GGGUACAUGGGAGGAUAUGGGAAGAUACAUGAGGAUCACCCAUGUUUAAGAAUGCCGAGAGGCAACUAGAAGGCCCAUGUACCG,apparent Kd,[3],1040 nM
same,apparent Kd,[4],49 nM
CGCAUGUAAGGAUAUUAGUAGUAGUCAGAAUAGACUAUUACUGAGAAGGUACAUGAGGAUCACCCAUGUUAGCG,apparent Kd,[1],117 nM
same,apparent Kd,[2],592 nM
GUCUCGUCAGGAUAUGACGCUACAUUUUGUUUUUAGAAGAGUCAGAAGGGACAUGAGGAUCACCCAUGUGAUUC,apparent Kd,[1],329 nM
same,apparent Kd,[2],402 nM
CAAGACAUUCGAAACUGCCGGCCGCAGGAUAUGGGUCGUUUAUACAUGAGGAUCACCCAUGUCGCCUAGAAGGGCGGCUGGGUC,apparent Kd,[3],174 nM
same,apparent Kd,[4],17.6 nM
AUCAGCUCGUCAGGAUAUACGUCACUGCGUCAGCAGUGUGGUAAGUUCACAUGAGGAUCACCCAUGUAGAAGGGACGAGCUGAU,apparent Kd,[1],4.98 nM
same,apparent Kd,[2],7.14 nM
GUAAAGUGAGGAUAUGGUAAUUUAAUUAUUAAUUAAUUAAUCCAGAAGGCACAUGAGGAUCACCCAUGUAAAUG,apparent Kd,[1],31.9 nM
same,apparent Kd,[2],63 nM
UGGUACAUGGGAGGAUAUGGGUUGAUAACAUGAGGAUCACCCAUGUUAAAUAUGGCGAGAGCCAACUAGAAGGCCCAUGUACCU,apparent Kd,[3],594 nM
same,apparent Kd,[4],38.8 nM
UUUGUUUAGGUAGGAUAUACUUUUAAUUUCUCUUUCCUUACAUGAGGAUCACCCAUGUUUACAUUGUAGAAGGACCACUUUGUU,apparent Kd,[1],21.8 nM
same,apparent Kd,[2],19.8 nM
CUAGUACAUGAGGAUCACCCAUGUCAGGAUAUUGGAUAUGCCUUGGAAUACGUGUUUACAAGAAGGGACUAUAG,apparent Kd,[1],18.7 nM
same,apparent Kd,[2],19.2 nM
AGUGUCAUCGAGAAGGCCUCAUGGACAUGAGGAUCACCCAUGUAAAAUGGGAGGAUAUCGAUGAUACAGCUACGUUUCGUAGCA,apparent Kd,[3],226 nM
same,apparent Kd,[4],69.7 nM
UUUUAGGGAGGAUAUACAUUUUUUUUAUUAUCCUCAUUAUUACAUGAGGAUCACCCAUGUAGAAGGCCCAUUUU,apparent Kd,[1],60.7 nM
same,apparent Kd,[2],146 nM
GCGCUGCGUCAGAAGGGCCGAAAAGAGAAGAUGGCAGGAUAUGACAUGAGGAUCACCCAUGUACACGUCGCCAUGGGUGUUGGU,apparent Kd,[1],184 nM
same,apparent Kd,[2],36.4 nM
GGAUCUUGGGUCAGGAUAUGCUGAUAGUUAUGUCAGCAGAAGGGACAUGAGGAUCACCCAUGUGCUUGGUUUUG,apparent Kd,[1],12.9 nM
same,apparent Kd,[2],39.6 nM
UAAUAAUAAUAAUACGUCAUUACAUGAGGAUCACCCAUGUAUAAGGAUAUGCAGUGGAAUACACUGCAGAAGGUAUACAAGACG,apparent Kd,[1],22.6 nM
same,apparent Kd,[2],26.7 nM
UGACCCAUGACAUGAGAUGACAUGAGGAUCACCCAUGUUUACAAGGAUAUGUUGAUGAAACAUCAACAGAAGGUGUAAUGGGCU,apparent Kd,[1],29.8 nM
same,apparent Kd,[2],158 nM
UUGCCUCAGAACAUGAGGAUCACCCAUGUGCUGUGGGCAACAUAGGAUAUGAUGGUAUUAUACCGUCAGAAGGAUGAUGGUACU,apparent Kd,[3],5.34 nM
same,apparent Kd,[4],5.06 nM
UAGCCACAAGGAUAUACAUGAGGAUCACCCAUGUUUCCAGGAUGCCCUCUCAUGGGUUGUAGAAGGUGUCGGCG,apparent Kd,[1],15.8 nM
same,apparent Kd,[2],17.9 nM
CCACGACCGGAGAAGGCAGUUUGUGGGCCUGUUCCUGUCGGAUACAUGAGGAUCACCCAUGUACCUGAGGAUAUCUGGUCGUAG,apparent Kd,[1],4.99 nM
same,apparent Kd,[2],5.57 nM
GUUUUGAUAGGAUAUACAUGAGGAUCACCCAUGUCCCACCCGUUACCUCUGACCCUAUGUAGAAGGAUCGUUUG,apparent Kd,[1],34.3 nM
same,apparent Kd,[2],26.4 nM
CCAUGCGGAUGAGGAUAUUCAUCCAUGAGGAUAGAAGAAGGCAUACAUGAGGAUCACCCAUGUAUACACAUGAGGAUCCCUUAC,apparent Kd,[1],128 nM
same,apparent Kd,[2],178 nM
AGAUGCUCGAGUCGACAUGAGGAUCACCCAUGUACAGUUAGUGAGGAUAUCUGAGACACAUAGUAGGAGAAGGCGCGAACGUGA,apparent Kd,[1],84.4 nM
same,apparent Kd,[2],192 nM
AUCAGCUCGUCAGGAUAUACGUCACUGCGUCAGCAGUGUGGUAAGAUCACAUGAGGAUCACCCAUGUAGAAGGGCCGAGCUGAU,apparent Kd,[1],12.2 nM
same,apparent Kd,[2],184 nM
GUCAUCGUAUGAGGAUAUGGCACCGAAACGGUGCCAGAAGGCAUGUCAAUAGACAUGAGGAUCACCCAUGUGUUAUCGAUGGCA,apparent Kd,[3],116 nM
same,apparent Kd,[4],13.2 nM
GGAAAACAUGAGGAUCACCCAUGUGAAAACGUGGGAGGAUAUCGAUGGAAACCAUACUGUCGAGAAGGCCCAUGUC,apparent Kd,[3],51.8 nM
same,apparent Kd,[4],18 nM
UGAAAUCAUGUAGGAUAUGCAUGGCGAAGCUACGCAGAAGGACAUGAGGAUCACCCAUGUUCUAGCUACCGAGAACGGUGGCAA,apparent Kd,[1],20.9 nM
same,apparent Kd,[2],109 nM
AUGCCGUGCAGAGCGCGACGGCGAACAUGAGGAUCACCCAUGUAGGAUAUACUACACAAAGUGUAGUAGAAGGACGUGCAACAC,apparent Kd,[1],25.5 nM
same,apparent Kd,[2],34.7 nM
AAUGAGACCGCAGGAUAUCCACAUGAGGAUCACCCAUGUUCUCAGGUCGGAAGCACGACCUGCGAGGAGAAGGGCGACCUCAUA,apparent Kd,[3],715 nM
same,apparent Kd,[4],36.5 nM
CAACUGAGCGUAAAUUACCUGAACAUGAGGAUCACCCAUGUGGAGGAUAUUGACUUAGCAAAACUCGAGAAGGCCACUGGGAUG,apparent Kd,[1],39 nM
same,apparent Kd,[2],18.2 nM
UGAUAACAUGUAGGAUAUGCAGCAUUGACCACUGCAGAAGGACAUGAGGAUCACCCAUGUAGUUGUACUAUGGGAUCACGCAAU,apparent Kd,[1],419 nM
same,apparent Kd,[2],194 nM
AGACUGCGUAGAAUUAGCAGCCGACAGGAUAUGACAUGAGGAUCACCCAUGUGAACUACAAAGGAUCAGAAGGGUCACGACACA,apparent Kd,[1],20.1 nM
same,apparent Kd,[2],24.4 nM
AGUAACAGAGGAUAUACUGUUUUAUGUGUUUGUUAUUUUAAACAUGAGGAUCACCCAUGUAGAAGGCUGAAUAA,apparent Kd,[1],24.3 nM
same,apparent Kd,[2],23.4 nM
GUAGCAUACCGAGGAUAUUCAUACCGGAAACGGACAUGAGGAUCACCCAUGUGGCUAAUGCCUUGGGAGAAGGCGGAAUGCUAC,apparent Kd,[3],568 nM
same,apparent Kd,[4],21.7 nM
GCCUGACAUGAGGAUCACCCAUGUGAGGAUAUUUGGAUUGAGGAGUAGCACAUAGUCCAAAGAAGGUAUGUGGG,apparent Kd,[1],24.7 nM
same,apparent Kd,[2],60.7 nM
AUGGAUACCACAGGAUAUAGCUAGCAUAGCUAGCUAGAAGGGUGGUCCAUCCUAUGUAAAUACAUGAGGAUCACCCAUGUGUCC,apparent Kd,[3],403 nM
same,apparent Kd,[4],207 nM
